From ChEMBL document CHEMBL2146397, “The Substrate-Activity-Screening methodology applied to receptor tyrosine kinases: a proof-of-concept study” (Eur J Med Chem, 2012)
Calls of active or inactive are those of the source. The rule behind the calls is not given here. Numbered stars: 1 amine (or outer) side, 2 acyl side, 3 side chain; on linkers, the order of the positions; unused ones are H or OH. Square brackets hold non-standard residues; d marks the D form. Peptide text beside a SMILES is read from it. * marks the point of attachment. X7 = O=C([C@H](Cc1ccc(C(O)P(=O)(O)O)cc1)N[*:1])[*:2]; Trp(6-Cl) = N[C@@H](Cc1c[nH]c2cc(Cl)ccc12)C(=O)O; Phe(4-Cl) = N[C@@H](Cc1ccc(Cl)cc1)C(=O)O; X2 = O=C(O)[C@H]1CCCC[C@@H]1C(=O)*; 3Pal = N[C@@H](Cc1cccnc1)C(=O)O

Molecular target: T1, Insulin-like growth factor 1 receptor (Homo sapiens, UniProt P08069)
Experiment: Activity at pre-activated human GST-His6-tagged IGF-1R expressed in Sf9 cells assessed as initial phosphorylation rate at 10 uM measured every 2 mins for 60 mins by Michaelis-Menten constant based ADP Quest assay
Outline: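 Reaction buffer was the same plus 0.1 mg/mL BSA, with kinase, peptide substrate and detection reagents. Started with ATP; fluorescence read every 2 min for 60 min; 3 independent experiments.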

T1 sequence (P08069 31-736 limits assumed): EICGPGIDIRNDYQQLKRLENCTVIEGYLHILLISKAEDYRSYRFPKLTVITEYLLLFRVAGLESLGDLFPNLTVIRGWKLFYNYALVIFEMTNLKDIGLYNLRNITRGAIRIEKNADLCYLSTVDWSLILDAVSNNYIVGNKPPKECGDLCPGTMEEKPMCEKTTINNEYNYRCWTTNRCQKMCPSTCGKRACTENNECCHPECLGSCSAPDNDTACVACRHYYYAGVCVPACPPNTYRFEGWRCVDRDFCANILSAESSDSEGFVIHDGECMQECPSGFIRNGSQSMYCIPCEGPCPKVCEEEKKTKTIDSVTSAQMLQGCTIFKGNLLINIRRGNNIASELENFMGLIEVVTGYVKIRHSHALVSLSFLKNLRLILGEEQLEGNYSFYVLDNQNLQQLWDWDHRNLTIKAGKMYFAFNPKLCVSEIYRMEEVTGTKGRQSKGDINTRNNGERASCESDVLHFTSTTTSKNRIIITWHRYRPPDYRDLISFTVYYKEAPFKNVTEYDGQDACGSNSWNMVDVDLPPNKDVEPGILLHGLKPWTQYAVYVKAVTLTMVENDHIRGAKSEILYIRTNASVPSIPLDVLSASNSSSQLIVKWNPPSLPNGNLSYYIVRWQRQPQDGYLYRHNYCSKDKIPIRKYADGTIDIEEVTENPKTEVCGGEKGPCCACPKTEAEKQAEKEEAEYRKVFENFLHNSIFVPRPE
T1 sequence (P08069 741-1367 limits assumed): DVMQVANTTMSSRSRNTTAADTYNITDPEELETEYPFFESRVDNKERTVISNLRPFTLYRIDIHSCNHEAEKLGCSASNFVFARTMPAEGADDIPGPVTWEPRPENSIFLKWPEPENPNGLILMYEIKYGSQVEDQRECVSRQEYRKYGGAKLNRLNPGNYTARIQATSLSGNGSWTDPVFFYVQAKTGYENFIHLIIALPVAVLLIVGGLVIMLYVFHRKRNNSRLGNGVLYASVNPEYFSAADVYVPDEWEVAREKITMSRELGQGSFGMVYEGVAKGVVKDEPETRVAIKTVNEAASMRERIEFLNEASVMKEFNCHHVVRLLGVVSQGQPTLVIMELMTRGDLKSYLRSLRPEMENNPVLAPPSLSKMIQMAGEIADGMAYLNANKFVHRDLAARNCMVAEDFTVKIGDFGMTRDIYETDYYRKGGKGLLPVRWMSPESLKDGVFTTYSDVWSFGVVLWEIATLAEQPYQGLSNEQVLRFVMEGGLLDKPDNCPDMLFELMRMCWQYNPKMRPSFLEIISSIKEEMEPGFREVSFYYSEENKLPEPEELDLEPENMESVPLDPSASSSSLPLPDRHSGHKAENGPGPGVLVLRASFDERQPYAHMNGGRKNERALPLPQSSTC

SMILES | Activity
CNC(=O)[C@H](Cc1c[nH]c2ccccc12)NC(=O)[C@H](CCC(=O)O)NC(=O)[C@H](Cc1ccccc1)NC(=O)[C@H](Cc1ccc(O)cc1)NC(=O)[C@H](Cc1cccnc1)NC(C)=O | 0.4 nM/s
CNC(=O)[C@H](Cc1c[nH]c2ccccc12)NC(=O)CNC(=O)[C@H](Cc1ccccc1)NC(=O)[C@H](Cc1ccc(O)cc1)NC(=O)[C@H](CC(=O)O)NC(C)=O | 1.7 nM/s
CNC(=O)[C@H](Cc1c[nH]c2cc(Cl)ccc12)NC(=O)CNC(=O)[C@H](Cc1ccccc1)NC(=O)[C@H](Cc1ccc(O)cc1)NC(=O)[C@H](CC(=O)O)NC(C)=O (HELM PEPTIDE1{[ac].D.Y.F.G.[O=C([C@H](Cc1c[nH]c2cc(Cl)ccc12)N[*:1])[*:2]].[CN[*:1]]}$$$$V2.0) | 2.1 nM/s

Further lines, results first:

Activity | SMILES
3.8 nM/s | CNC(=O)[C@H](Cc1ccccc1)NC(=O)[C@H](CCC(=O)O)NC(=O)[C@H](Cc1ccccc1)NC(=O)[C@H](Cc1ccc(O)cc1)NC(=O)[C@@H]1CCC[C@H]1C(=O)O (HELM PEPTIDE1{[O=C(O)[C@@H]1CCC[C@H]1C(=O)[*:2]].Y.F.E.F.[CN[*:1]]}$$$$V2.0)
4.3 nM/s | CNC(=O)[C@H](Cc1c[nH]c2ccccc12)NC(=O)[C@H](CCC(=O)O)NC(=O)[C@H](Cc1ccccc1)NC(=O)[C@H](Cc1ccc(O)cc1)NC(=O)C1CCC1C(=O)O (some centres not stated) (HELM PEPTIDE1{[O=C(O)C1CCC1C(=O)[*:2]].Y.F.E.W.[CN[*:1]]}$$$$V2.0)
7.5 nM/s | CNC(=O)[C@H](Cc1c[nH]c2cc(Cl)ccc12)NC(=O)[C@H](CCC(=O)O)NC(=O)[C@H](Cc1ccccc1)NC(=O)[C@H](Cc1ccc(O)cc1)NC(=O)[C@H]1CCCC[C@@H]1C(=O)O (X2-YFE[Trp(6-Cl)]-NHMe)

Molecular target: T1, Insulin-like growth factor 1 receptor
Experiment: Activity at pre-activated human GST-His6-tagged IGF-1R expressed in Sf9 cells up to 1 mM measured every 2 mins for 60 mins by Michaelis-Menten constant based ADP Quest assay
Outline: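 Reactions used the same buffer plus 0.1 mg/mL BSA, pre-activated GST-His6-IGF-1R, peptide substrate titrated up to 1 mM, and ADP Quest reagents. ATP started the reaction. Fluorescence was read every 2 min for 60 min. KM came from a Michaelis-Menten fit, n = 3 independent experiments.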

SMILES | Activity
CNC(=O)[C@H](Cc1c[nH]c2ccccc12)NC(=O)[C@H](CCC(=O)O)NC(=O)[C@H](Cc1ccccc1)NC(=O)[C@@H](N)Cc1ccc(O)cc1 (HELM PEPTIDE1{Y.F.E.W.[CN[*:1]]}$$$$V2.0) | inactive

System: not listed separately
Experiment: Solubility of the compound at >1 mM
Format: physicochemical

solubility | SMILES
Insoluble | CNC(=O)[C@H](Cc1ccc(Cl)cc1)NC(=O)[C@H](CCC(=O)O)NC(=O)[C@H](Cc1ccccc1)NC(=O)[C@H](Cc1ccc(O)cc1)NC(=O)[C@H](Cc1cccnc1)NC(C)=O (Ac-[3Pal]YFE[Phe(4-Cl)]-NHMe)
Insoluble | CNC(=O)[C@H](Cc1c[nH]c2ccccc12)NC(=O)[C@H](CCC(=O)O)NC(=O)[C@H](Cc1ccccc1)NC(=O)[C@H](Cc1ccc(O)cc1)NC(=O)[C@H](Cc1cccnc1)NC(C)=O
Insoluble | CNC(=O)[C@@H](Cc1c[nH]c2ccccc12)NC(=O)[C@H](CCC(=O)O)NC(=O)[C@H](Cc1ccccc1)NC(=O)[C@H](Cc1ccc(O)cc1)NC(=O)[C@H](CCC(=O)O)NC(C)=O
Insoluble | CNC(=O)[C@@H](Cc1c[nH]c2ccccc12)NC(=O)[C@H](CCC(=O)O)NC(=O)[C@H](Cc1ccccc1)NC(=O)[C@H](Cc1ccc(O)cc1)NC(=O)[C@H](Cc1cccnc1)NC(C)=O

Molecular target: T1, Insulin-like growth factor 1 receptor
Experiment: Inhibition of pre-activated human GST-His6-tagged IGF-1R expressed in Sf9 cells using Ac-EAEDEPEGDYFEWLE-NHMe as substrate after 25 mins by luminescence assay

SMILES | IC50
CNC(=O)[C@H](Cc1ccc(Cl)cc1)NC(=O)[C@H](CCC(=O)O)NC(=O)[C@H](Cc1ccccc1)NC(=O)[C@H](Cc1ccc(C(O)P(=O)(O)O)cc1)NC(=O)[C@H](Cc1cccnc1)NC(C)=O (some centres not stated) (Ac-[3Pal][X7]FE[Phe(4-Cl)]-NHMe) | 489 µM
